Laboratory results reported in ChEMBL document CHEMBL1151261, “Antineoplastic agents. 509: synthesis of fluorcombstatin phosphate and related 3-halostilbenes(1)” (J Nat Prod, 2005).
In brackets after ≈: the same amount, converted by molar mass. Activity calls are given as the source filed them. No cut-off for these calls is given here.

What was measured:
P388 = test: Cytotoxicity against mouse P388 cells after 48 hrs by Coulter particle counting; conditions: P388, 48 h, read-out: ED50 (the source's name)
NCI-H460 = test: Cytotoxicity against human NCI-H460 cells after 48 hrs by sulforhodamine B assay; format: functional; conditions: NCI-H460, 48 h
Summary of the method: (§1)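 Human tumor lines exposed to compound for 48 h, then fixed with trichloroacetic acid and stained with sulforhodamine B (NCI standard protocol); optical density read on a microplate reader. GI50 is the concentration giving a 50% reduction in net protein increase, calculated from optical density data.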

Cryptococcus neoformans [1] = test: Antimicrobial activity against Cryptococcus neoformans ATCC 90112 at 64 ug/mL after 72 hrs by broth microdilution assay; format: functional, organism-based
Summary of the method: (§2)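 Yeast NCCLS broth microdilution (M27-A). Inoculum 0.5 to 2.5×10^3 CFU/mL; 2-fold dilutions in 0.165 M MOPS-buffered RPMI 1640, pH 7.0; compound from DMSO, DMSO-only turbidity control; 35 °C without agitation; read at 72 h (Cryptococcus). MIC = lowest concentration giving no visible growth.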

MCF7 = test: Cytotoxicity against human MCF7 cells after 48 hrs by sulforhodamine B assay; format: functional; conditions: MCF7, 48 h
Summary of the method: as §1

Neisseria gonorrhoeae [2] = test: Antimicrobial activity against Neisseria gonorrhoeae ATCC 49226 at 64 ug/mL after 24 hrs by broth microdilution assay; format: functional, organism-based
Summary of the method: (§3)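 Neisseria tested by NCCLS broth microdilution in gonococcal typing broth. Final inoculum about 5×10^5 CFU/mL; 2-fold compound dilutions from DMSO; DMSO turbidity control; 37 °C with 5% CO₂ without agitation, 24 h. MIC = lowest concentration with no visible growth.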

SF-268 = test: Cytotoxicity against human SF268 cells after 48 hrs by sulforhodamine B assay; format: functional; conditions: SF-268, 48 h
Summary of the method: as §1

Enterobacter cloacae = test: Antimicrobial activity against Enterobacter cloacae ATCC 13047 at 64 ug/mL after 24 hrs by broth microdilution assay; format: functional, organism-based
Summary of the method: (§4)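 NCCLS bacterial broth microdilution (M7-A5). Overnight colonies diluted to about 5×10^5 CFU/mL final; 2-fold compound dilutions (DMSO stock) in cation-adjusted Mueller Hinton II broth; DMSO turbidity control; 35 °C without agitation, 24 h. MIC = lowest concentration with optically clear wells.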

KM-20L2 = test: Cytotoxicity against human KM20L2 cells after 48 hrs by sulforhodamine B assay; format: functional; conditions: KM-20L2, 48 h
Summary of the method: as §1

BXPC-3 = test: Cytotoxicity against human BxPC3 cells after 48 hrs by sulforhodamine B assay; format: functional; conditions: BXPC-3, 48 h
Summary of the method: as §1

DU-145 = test: Cytotoxicity against human DU145 cells after 48 hrs by sulforhodamine B assay; format: functional; conditions: DU-145, 48 h
Summary of the method: as §1

Enterococcus faecalis = test: Antimicrobial activity against Enterococcus faecalis ATCC 29212 at 64 ug/mL after 24 hrs by broth microdilution assay; format: functional, organism-based
Summary of the method: as §4

Candida albicans = test: Antimicrobial activity against Candida albicans ATCC 90028 at 64 ug/mL after 48 hrs by broth microdilution assay; format: functional, organism-based
Summary of the method: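 Yeast NCCLS broth microdilution (M27-A). Inoculum 0.5 to 2.5×10^3 CFU/mL; 2-fold dilutions in 0.165 M MOPS-buffered RPMI 1640, pH 7.0; compound from DMSO, DMSO-only turbidity control; 35 °C without agitation; read at 48 h (Candida). MIC = lowest concentration giving no visible growth.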

Staphylococcus aureus = test: Antimicrobial activity against Staphylococcus aureus ATCC 29213 at 64 ug/mL after 24 hrs by broth microdilution assay; format: functional, organism-based
Summary of the method: as §4

[3] = tested on: Stenotrophomonas maltophilia; test: Antimicrobial activity against Stenotrophomonas maltophilia ATCC 13637 at 64 ug/mL after 24 hrs by broth microdilution assay; format: functional, organism-based
Summary of the method: as §4

Escherichia coli = test: Antimicrobial activity against Escherichia coli ATCC 25922 at 64 ug/mL after 24 hrs by broth microdilution assay; format: functional, organism-based
Summary of the method: as §4

Micrococcus luteus [4] = test: Antimicrobial activity against Micrococcus luteus Presque Isle 456 at 64 ug/mL after 24 hrs by broth microdilution assay; format: functional, organism-based
Summary of the method: as §4

Streptococcus pneumoniae [5] = test: Antimicrobial activity against Streptococcus pneumoniae ATCC 6303 at 64 ug/mL after 24 hrs by broth microdilution assay; format: functional, organism-based
Summary of the method: (§5)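 Streptococcus tested by NCCLS broth microdilution in cation-adjusted MHII broth with 3% lysed horse blood. Final inoculum about 5×10^5 CFU/mL; 2-fold compound dilutions from DMSO; DMSO turbidity control; 35 °C without agitation, 24 h. MIC = lowest concentration with no visible growth.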

Micrococcus luteus [6] = test: Antimicrobial activity against Micrococcus luteus Presque Isle 456 after 24 hrs by broth microdilution assay; format: functional
Summary of the method: as §4

HUVEC [7] = test: Induction of microtubule depolymerization in HUVEC at 10 uM after 2 hrs; format: functional, cell-based; conditions: Homo sapiens
Summary of the method: (§6)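 Primary HUVECs from umbilical cords grown in M199 with 20% human serum, CD31-authenticated. About 3×10^4 cells on gelatin-coated coverslips, 24 h at 37 °C, then compound from DMSO for 30 min to 4 h, in duplicate. Cells methanol-fixed, stained with anti-α-tubulin and TRITC secondary plus Hoechst, imaged by confocal microscopy and scored for microtubule damage.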

HUVEC [8] = test: Induction of microtubule damage in HUVEC at 1 uM after 1 hr; format: functional, cell-based; conditions: Homo sapiens
Summary of the method: as §6

HUVEC [9] = test: Induction of microtubule damage in HUVEC at 1 uM after 2 hrs; format: functional, cell-based; conditions: Homo sapiens
Summary of the method: as §6

HUVEC [10] = test: Reduction of junction numbers in HUVEC at 0.001 ug/mL; format: functional, cell-based; conditions: Homo sapiens
Summary of the method: (§7)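 Matrigel cord formation (NCI DTP protocol). Commercial HUVECs in EGM-2; Matrigel polymerized 15 min at RT then 30 min at 37 °C; 100 μL of 2×10^5 cells/mL plus compound solution; 24 h incubation. Imaged by inverted microscope; cord length and junction number compared with untreated controls.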

[11] = Cytotoxicity against HUVEC; format: cell-based; conditions: human, HUVEC cells; read-out: ED50 (the source's name)
Summary of the method: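 Commercial HUVECs grown in EGM-2 medium. Growth measured by the sulforhodamine B assay: 48 h exposure, TCA fixation, SRB stain, optical density read. ED50 = concentration giving 50% inhibition, taken from plotted data.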

HUVEC [12] = test: Induction of microtubule depolymerization in HUVEC at 10 uM after 4 hrs; format: functional, cell-based; conditions: Homo sapiens
Summary of the method: as §6

HUVEC [13] = test: Induction of microtubule depolymerization in HUVEC at 10 uM after 1 hr; format: functional, cell-based; conditions: Homo sapiens
Summary of the method: as §6

HUVEC [14] = test: Reduction of cord length in HUVEC at 0.01 ug/mL; format: functional, cell-based; conditions: Homo sapiens
Summary of the method: as §7

HUVEC [15] = test: Induction of microtubule damage in HUVEC at 1 uM after 4 hrs; format: functional, cell-based; conditions: Homo sapiens
Summary of the method: as §6

HUVEC [16] = test: Reduction of junction numbers in HUVEC at 0.01 ug/mL; format: functional, cell-based; conditions: Homo sapiens
Summary of the method: as §7

[17] = Inhibition of tubulin polymerization
Summary of the method: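 Turbidimetry at 350 nm. Compound at varying concentrations preincubated with 10 μM (1.0 mg/mL) purified tubulin, chilled on ice, then 0.4 mM GTP added and polymerization followed at 30 °C. Extent of polymerization at 20 min measured.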

HUVEC [18] = test: Induction of microtubule depolymerization in HUVEC at 10 uM after 30 mins; format: functional, cell-based; conditions: Homo sapiens
Summary of the method: as §6

[19] = Displacement of [3H]colchicine from tubulin
Summary of the method: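 [3H]colchicine binding with 1.0 μM tubulin, 5.0 μM [3H]colchicine and inhibitor at 1.0 μM.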

HUVEC [20] = test: Induction of microtubule damage in HUVEC at 1 uM after 30 mins; format: functional, cell-based; conditions: Homo sapiens
Summary of the method: as §6

Cryptococcus neoformans [21] = test: Antimicrobial activity against Cryptococcus neoformans ATCC 90112 after 72 hrs by broth microdilution assay; format: functional; conditions: ATCC 90112, 72 h
Summary of the method: as §2

Streptococcus pneumoniae [22] = test: Antimicrobial activity against Streptococcus pneumoniae ATCC 6303 after 24 hrs by broth microdilution assay; format: functional; conditions: ATCC 6303, 24 h
Summary of the method: as §5

Neisseria gonorrhoeae [23] = test: Antimicrobial activity against Neisseria gonorrhoeae ATCC 49226 after 24 hrs by broth microdilution assay; format: functional; conditions: ATCC 49226, 24 h
Summary of the method: as §3

HUVEC [24] = test: Reduction of cord length in HUVEC at 0.001 ug/mL; format: functional, cell-based; conditions: Homo sapiens
Summary of the method: as §7

Row | SMILES | EC50 (P388) | GI50 (NCI-H460) | Activity (Cryptococcus neoformans [1]) | GI50 (MCF7) | GI50 (SF-268) | Activity (Enterobacter cloacae) | GI50 (KM-20L2) | GI50 (BXPC-3) | GI50 (DU-145) | Activity (Enterococcus faecalis) | Activity (Candida albicans) | Activity (Staphylococcus aureus) | Activity [3] | Activity (Escherichia coli) | Activity (Micrococcus luteus [4]) | Activity (Streptococcus pneumoniae [5]) | other results
1 | COc1ccc(/C=C/c2cc(Br)c(OC)c(OC)c2)cc1O | 0.0174 µg/mL (≈ 0.0476 µM) | 0.15 µg/mL (≈ 0.411 µM) | inactive | 0.14 µg/mL (≈ 0.383 µM) | 0.18 µg/mL (≈ 0.493 µM) | inactive | 1.2 µg/mL (≈ 3.29 µM) | 1.6 µg/mL (≈ 4.38 µM) | 0.13 µg/mL (≈ 0.356 µM) | inactive | inactive | inactive | inactive | inactive | inactive | inactive | Activity (Neisseria gonorrhoeae [2]): inactive
2 | COc1ccc(/C=C\c2cc(F)c(OC)c(OC)c2)cc1OP(=O)(O)O | – | – | inactive | – | – | inactive | – | – | – | inactive | inactive | inactive | inactive | inactive | inactive | inactive | –
3 | COc1ccc(/C=C\c2cc(F)c(OC)c(OC)c2)cc1O [FLUORCOMBSTATIN] | < 0.002 µg/mL | < 0.0032 µg/mL | – | < 0.0027 µg/mL | < 0.0016 µg/mL | inactive | > 1 µg/mL | 0.745 µg/mL (≈ 2.45 µM) | 0.0019 µg/mL (≈ 0.00624 µM) | inactive | inactive | inactive | inactive | inactive | – | – | MIC (Micrococcus luteus [6]): 32 µg/mL (≈ 105 µM); Activity (HUVEC [7]): Active; Activity (HUVEC [8]): Active; Activity (HUVEC [9]): Active; Activity (HUVEC [10]): Active; CC50 [11]: 0.00025 µg/mL (≈ 0.000822 µM); Activity (HUVEC [12]): Active; Activity (HUVEC [13]): Active; Activity (HUVEC [14]): Active; Activity (HUVEC [15]): Active; Activity (HUVEC [16]): Active; IC50 [17]: 1500 nM; Activity (HUVEC [18]): Active; Activity [19]: 75%; Activity (HUVEC [20]): Active; MIC (Cryptococcus neoformans [21]): 64 µg/mL (≈ 210 µM); MIC (Streptococcus pneumoniae [22]): 64 µg/mL (≈ 210 µM); MIC (Neisseria gonorrhoeae [23]): 32 µg/mL (≈ 105 µM); Activity (HUVEC [24]): Active
